pIC50: −log10 of the molar value.
Legend:
[1] = biological target: Disintegrin and metalloproteinase domain-containing protein 17 (Homo sapiens, UniProt P78536); assay: Inhibition of human recombinant TACE after 60 mins by fluorescence plate reader
Procedure, shortened: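 rh-TACE at 80 ng/mL with 10 μM MCA-Pro-Leu-Ala-Gln-Ala-Val-Dpa-Arg-Ser-Ser-Ser-Arg-NH₂, in 100 mM Tris-HCl pH 7.5, 150 mM NaCl, 10 mM CaCl₂, 0.05% Brij-35. Inhibitor preincubated for 15 min at 25 °C. Fluorescence (ex 325/em 405 nm) read at 60 min. IC50 from three linear-range points; mean of ≥2.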

Interstitial collagenase = biological target: T1, Interstitial collagenase (Homo sapiens, UniProt P03956); assay: Inhibition of human recombinant MMP1 after 60 mins by fluorescence plate reader
T1 sequence (P03956 whole entry): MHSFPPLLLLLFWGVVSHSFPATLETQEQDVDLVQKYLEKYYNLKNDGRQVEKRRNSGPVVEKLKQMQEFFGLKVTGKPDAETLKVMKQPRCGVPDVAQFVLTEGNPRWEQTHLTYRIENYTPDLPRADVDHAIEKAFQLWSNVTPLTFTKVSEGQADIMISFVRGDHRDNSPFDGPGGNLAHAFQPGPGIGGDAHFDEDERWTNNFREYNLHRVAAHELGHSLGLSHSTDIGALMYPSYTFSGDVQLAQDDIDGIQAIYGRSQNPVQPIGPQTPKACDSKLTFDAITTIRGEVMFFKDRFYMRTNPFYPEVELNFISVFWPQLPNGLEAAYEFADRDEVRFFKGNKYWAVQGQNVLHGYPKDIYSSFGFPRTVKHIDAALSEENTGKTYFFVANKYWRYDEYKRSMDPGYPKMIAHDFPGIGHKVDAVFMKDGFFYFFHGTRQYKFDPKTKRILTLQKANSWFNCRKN
Procedure, shortened: (§1)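 Recombinant human enzyme at 20 ng/mL with 10 μM MOCAc-Lys-Pro-Leu-Gly-Leu-A2pr(Dnp)-Ala-Arg-NH₂, in 100 mM Tris-HCl pH 7.5, 150 mM NaCl, 10 mM CaCl₂, 0.05% Brij-35. Enzyme pretreated with inhibitor for 15 min at 25 °C, then substrate added. Fluorescence (ex 325, em 405 nm) read at 60 min. IC50 taken from three points in the linear range; mean of ≥2 determinations.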

[2] = biological target: Matrix metalloproteinase-14 (Homo sapiens, UniProt P50281); assay: Inhibition of human recombinant MMP14 after 60 mins by fluorescence plate reader; procedure, shortened: as §1
[3] = biological target: T2, A disintegrin and metalloproteinase with thrombospondin motifs 5 (Homo sapiens, UniProt Q9UNA0); assay: Inhibition of human recombinant aggrecanase 2 after 150 mins by fluorescence plate reader
T2 sequence (Q9UNA0 whole entry): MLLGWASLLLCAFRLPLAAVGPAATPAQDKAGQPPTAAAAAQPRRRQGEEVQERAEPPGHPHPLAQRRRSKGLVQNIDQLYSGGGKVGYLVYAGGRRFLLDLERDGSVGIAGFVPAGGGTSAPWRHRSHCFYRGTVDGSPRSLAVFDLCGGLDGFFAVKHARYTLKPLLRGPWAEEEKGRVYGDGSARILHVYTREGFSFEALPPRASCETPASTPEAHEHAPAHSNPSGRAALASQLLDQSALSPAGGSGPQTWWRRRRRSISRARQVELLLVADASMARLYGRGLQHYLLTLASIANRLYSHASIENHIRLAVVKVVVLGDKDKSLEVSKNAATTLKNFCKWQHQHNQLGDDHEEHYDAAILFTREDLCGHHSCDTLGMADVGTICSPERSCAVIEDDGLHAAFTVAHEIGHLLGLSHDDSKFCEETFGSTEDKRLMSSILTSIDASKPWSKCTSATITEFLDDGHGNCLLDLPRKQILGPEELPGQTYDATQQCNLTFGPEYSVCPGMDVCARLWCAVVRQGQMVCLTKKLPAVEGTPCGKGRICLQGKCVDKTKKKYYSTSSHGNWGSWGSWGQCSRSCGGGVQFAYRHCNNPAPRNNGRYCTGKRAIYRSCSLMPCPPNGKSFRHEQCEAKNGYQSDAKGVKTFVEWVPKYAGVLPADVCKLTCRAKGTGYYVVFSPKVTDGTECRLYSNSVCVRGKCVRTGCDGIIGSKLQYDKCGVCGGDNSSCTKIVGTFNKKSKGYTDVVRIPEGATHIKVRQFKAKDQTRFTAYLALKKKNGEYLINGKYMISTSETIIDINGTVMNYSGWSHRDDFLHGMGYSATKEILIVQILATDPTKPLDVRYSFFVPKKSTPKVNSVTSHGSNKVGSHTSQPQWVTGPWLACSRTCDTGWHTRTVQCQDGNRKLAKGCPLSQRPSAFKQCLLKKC

Homo sapiens = species on record: Homo sapiens; assay: Selectivity ratio of IC50 for human recombinant MMP14 to IC50 for human recombinant aggrecanase 2
[4] = biological target: T3, A disintegrin and metalloproteinase with thrombospondin motifs 4 (Homo sapiens, UniProt O75173); assay: Inhibition of human recombinant aggrecanase 1 after 150 mins by fluorescence plate reader
T3 sequence (O75173 whole entry): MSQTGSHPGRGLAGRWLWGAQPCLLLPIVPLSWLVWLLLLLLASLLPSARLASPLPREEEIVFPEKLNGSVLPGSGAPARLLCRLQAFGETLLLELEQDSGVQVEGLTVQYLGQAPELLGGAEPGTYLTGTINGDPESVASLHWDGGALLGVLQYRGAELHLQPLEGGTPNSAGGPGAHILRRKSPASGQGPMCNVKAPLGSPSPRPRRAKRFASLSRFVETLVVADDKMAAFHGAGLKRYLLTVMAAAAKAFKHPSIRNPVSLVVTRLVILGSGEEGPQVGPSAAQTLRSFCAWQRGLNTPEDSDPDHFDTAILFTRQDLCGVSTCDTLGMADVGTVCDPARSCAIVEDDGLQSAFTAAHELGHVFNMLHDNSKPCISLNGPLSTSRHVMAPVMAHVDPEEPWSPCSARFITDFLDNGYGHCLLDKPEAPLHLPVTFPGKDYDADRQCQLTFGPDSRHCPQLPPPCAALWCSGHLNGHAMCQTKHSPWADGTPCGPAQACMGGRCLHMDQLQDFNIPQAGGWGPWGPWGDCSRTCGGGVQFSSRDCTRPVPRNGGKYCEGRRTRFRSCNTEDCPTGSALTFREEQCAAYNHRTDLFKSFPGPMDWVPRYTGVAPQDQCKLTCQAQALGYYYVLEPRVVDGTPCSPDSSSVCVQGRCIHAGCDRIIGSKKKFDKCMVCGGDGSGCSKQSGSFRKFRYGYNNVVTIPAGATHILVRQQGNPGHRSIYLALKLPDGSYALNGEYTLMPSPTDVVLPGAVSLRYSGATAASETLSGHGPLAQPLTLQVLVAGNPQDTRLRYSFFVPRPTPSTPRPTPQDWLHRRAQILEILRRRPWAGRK

Cytochrome P450 3A4 = Cytochrome P450 3A4 (Homo sapiens, UniProt P08684); assay: Inhibition of CYP3A4 at up to 50 uM; format: ADME
Chain of Cytochrome P450 3A4 (P08684 whole entry): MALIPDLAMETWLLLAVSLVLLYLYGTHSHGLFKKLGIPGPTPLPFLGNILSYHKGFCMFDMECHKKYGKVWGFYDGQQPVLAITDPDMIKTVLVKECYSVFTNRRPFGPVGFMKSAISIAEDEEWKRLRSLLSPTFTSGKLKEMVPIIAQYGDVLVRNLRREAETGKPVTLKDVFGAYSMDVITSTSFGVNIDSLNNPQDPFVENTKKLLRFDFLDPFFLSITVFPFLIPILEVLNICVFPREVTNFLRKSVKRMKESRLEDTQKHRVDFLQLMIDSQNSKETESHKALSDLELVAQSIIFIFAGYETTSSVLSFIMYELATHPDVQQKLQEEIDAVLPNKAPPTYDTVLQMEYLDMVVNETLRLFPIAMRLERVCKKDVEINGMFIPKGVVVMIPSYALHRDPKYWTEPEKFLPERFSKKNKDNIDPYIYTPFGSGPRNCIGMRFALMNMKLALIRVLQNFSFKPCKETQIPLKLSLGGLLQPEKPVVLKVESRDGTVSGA

Cytochrome P450 2C19 = Cytochrome P450 2C19 (Homo sapiens, UniProt P33261); assay: Inhibition of CYP2C19 at up to 50 uM; format: ADME
Chain of Cytochrome P450 2C19 (P33261 whole entry): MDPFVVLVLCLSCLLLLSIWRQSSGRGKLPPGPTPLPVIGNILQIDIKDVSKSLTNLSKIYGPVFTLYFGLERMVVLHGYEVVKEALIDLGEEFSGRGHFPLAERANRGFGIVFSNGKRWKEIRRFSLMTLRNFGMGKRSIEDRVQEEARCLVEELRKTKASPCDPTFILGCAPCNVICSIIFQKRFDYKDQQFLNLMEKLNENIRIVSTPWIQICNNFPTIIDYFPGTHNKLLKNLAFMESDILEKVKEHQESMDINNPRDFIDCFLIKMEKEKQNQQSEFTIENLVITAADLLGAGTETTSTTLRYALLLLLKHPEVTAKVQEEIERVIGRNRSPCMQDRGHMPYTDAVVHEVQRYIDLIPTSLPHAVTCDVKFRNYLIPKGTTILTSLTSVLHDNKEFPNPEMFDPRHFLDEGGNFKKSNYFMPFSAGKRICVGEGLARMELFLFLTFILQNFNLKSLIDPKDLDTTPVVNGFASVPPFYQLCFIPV

Cytochrome P450 2C9 = Cytochrome P450 2C9 (Homo sapiens, UniProt P11712); assay: Inhibition of CYP2C9 at up to 50 uM; format: ADME
Chain of Cytochrome P450 2C9 (P11712 whole entry): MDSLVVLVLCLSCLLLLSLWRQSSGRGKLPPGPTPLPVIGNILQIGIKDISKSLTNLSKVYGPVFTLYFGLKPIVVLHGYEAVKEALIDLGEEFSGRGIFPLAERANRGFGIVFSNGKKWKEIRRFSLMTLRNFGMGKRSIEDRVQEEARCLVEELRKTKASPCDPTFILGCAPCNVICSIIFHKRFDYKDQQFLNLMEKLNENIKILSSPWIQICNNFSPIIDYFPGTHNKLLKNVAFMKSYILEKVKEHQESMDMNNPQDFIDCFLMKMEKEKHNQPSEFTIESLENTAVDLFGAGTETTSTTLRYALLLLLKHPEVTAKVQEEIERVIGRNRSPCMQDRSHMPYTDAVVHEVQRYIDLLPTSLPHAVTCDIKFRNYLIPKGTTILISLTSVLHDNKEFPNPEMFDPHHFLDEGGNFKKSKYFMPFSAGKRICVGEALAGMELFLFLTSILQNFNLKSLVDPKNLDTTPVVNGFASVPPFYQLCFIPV

Cytochrome P450 2D6 = Cytochrome P450 2D6 (Homo sapiens, UniProt P10635); assay: Inhibition of CYP2D6 at up to 50 uM; format: ADME
Chain of Cytochrome P450 2D6 (P10635 whole entry): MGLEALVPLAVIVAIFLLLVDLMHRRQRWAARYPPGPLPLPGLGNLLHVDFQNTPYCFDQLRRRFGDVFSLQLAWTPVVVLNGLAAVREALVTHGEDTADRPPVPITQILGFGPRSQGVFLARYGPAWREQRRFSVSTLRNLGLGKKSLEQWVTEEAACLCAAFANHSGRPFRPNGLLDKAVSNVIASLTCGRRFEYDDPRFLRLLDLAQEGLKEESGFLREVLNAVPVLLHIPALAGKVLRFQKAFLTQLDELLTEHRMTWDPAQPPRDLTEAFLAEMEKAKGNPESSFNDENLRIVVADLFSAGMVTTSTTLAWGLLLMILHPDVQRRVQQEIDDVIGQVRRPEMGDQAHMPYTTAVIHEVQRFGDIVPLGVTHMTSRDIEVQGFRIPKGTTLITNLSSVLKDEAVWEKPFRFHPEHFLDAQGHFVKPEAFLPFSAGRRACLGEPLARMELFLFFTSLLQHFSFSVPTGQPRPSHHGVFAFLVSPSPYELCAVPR

Cytochrome P450 1A2 = biological target: T4, Cytochrome P450 1A2 (Homo sapiens, UniProt P05177); assay: Inhibition of CYP1A2 at up to 50 uM; format: ADME
T4 sequence (P05177 whole entry): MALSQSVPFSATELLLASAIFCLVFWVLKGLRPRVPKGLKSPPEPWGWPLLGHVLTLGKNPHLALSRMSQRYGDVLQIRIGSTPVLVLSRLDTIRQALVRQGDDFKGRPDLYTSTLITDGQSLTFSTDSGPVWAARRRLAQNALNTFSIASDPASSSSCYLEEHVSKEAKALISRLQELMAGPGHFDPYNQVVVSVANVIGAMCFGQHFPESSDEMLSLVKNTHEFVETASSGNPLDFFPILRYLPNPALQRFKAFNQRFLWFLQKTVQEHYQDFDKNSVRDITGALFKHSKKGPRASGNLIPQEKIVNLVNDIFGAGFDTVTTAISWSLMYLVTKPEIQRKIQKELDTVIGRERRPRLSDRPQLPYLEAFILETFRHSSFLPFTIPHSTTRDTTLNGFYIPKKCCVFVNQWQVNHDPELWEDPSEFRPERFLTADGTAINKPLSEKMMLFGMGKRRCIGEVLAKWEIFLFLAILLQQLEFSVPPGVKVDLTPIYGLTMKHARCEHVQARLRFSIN

Cytochrome P450 2A6 = biological target: T5, Cytochrome P450 2A6 (Homo sapiens, UniProt P11509); assay: Inhibition of CYP2A6 at up to 50 uM; format: ADME
T5 sequence (P11509 whole entry): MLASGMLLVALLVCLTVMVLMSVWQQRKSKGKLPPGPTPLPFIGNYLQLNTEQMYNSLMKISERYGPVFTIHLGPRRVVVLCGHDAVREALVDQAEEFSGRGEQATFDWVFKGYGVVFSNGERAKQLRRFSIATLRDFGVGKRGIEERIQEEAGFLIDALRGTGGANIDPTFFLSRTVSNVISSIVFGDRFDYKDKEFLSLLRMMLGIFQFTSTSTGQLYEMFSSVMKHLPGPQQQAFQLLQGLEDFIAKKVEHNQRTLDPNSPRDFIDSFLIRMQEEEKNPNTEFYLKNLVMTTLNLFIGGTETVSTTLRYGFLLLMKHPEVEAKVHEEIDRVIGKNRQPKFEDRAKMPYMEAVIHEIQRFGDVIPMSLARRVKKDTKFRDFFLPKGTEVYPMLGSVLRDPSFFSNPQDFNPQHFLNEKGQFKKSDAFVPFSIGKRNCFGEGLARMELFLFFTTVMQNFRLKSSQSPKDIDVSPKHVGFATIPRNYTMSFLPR

[5] = Volume of distribution at steady state in Sprague-Dawley rat at 1 mg/kg, iv; format: ADME, organism-based; design: dose 1 mg/kg, route intravenous; settings: in vivo, read-out: Vdss
Procedure, shortened: (§2)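 Intravenous dose of 1 mg/kg. Blood sampled at 0.50, 1, 2, 4, 8 and 24 h. Plasma obtained by centrifugation at 10 000 rpm for 5 min and kept at −20 °C until analysis.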

[6] = Clearance in Sprague-Dawley rat at 1 mg/kg, iv; format: ADME, organism-based; design: dose 1 mg/kg, route intravenous; settings: in vivo; procedure, shortened: as §2
[7] = Half life in Sprague-Dawley rat at 10 mg/kg, po; format: ADME, organism-based; design: dose 10 mg/kg, route oral; settings: in vivo
[8] = Cmax in Sprague-Dawley rat at 10 mg/kg, po; format: ADME, organism-based; design: dose 10 mg/kg, route oral; settings: in vivo
[9] = AUC in Sprague-Dawley rat at 10 mg/kg, po; format: ADME, organism-based; design: dose 10 mg/kg, route oral; settings: plasma
[10] = Oral bioavailability in Sprague-Dawley rat at 10 mg/kg; format: ADME, organism-based; settings: Sprague-Dawley, in vivo

Chain of Disintegrin and metalloproteinase domain-containing protein 17 (P78536 whole entry, the tested form may be a part): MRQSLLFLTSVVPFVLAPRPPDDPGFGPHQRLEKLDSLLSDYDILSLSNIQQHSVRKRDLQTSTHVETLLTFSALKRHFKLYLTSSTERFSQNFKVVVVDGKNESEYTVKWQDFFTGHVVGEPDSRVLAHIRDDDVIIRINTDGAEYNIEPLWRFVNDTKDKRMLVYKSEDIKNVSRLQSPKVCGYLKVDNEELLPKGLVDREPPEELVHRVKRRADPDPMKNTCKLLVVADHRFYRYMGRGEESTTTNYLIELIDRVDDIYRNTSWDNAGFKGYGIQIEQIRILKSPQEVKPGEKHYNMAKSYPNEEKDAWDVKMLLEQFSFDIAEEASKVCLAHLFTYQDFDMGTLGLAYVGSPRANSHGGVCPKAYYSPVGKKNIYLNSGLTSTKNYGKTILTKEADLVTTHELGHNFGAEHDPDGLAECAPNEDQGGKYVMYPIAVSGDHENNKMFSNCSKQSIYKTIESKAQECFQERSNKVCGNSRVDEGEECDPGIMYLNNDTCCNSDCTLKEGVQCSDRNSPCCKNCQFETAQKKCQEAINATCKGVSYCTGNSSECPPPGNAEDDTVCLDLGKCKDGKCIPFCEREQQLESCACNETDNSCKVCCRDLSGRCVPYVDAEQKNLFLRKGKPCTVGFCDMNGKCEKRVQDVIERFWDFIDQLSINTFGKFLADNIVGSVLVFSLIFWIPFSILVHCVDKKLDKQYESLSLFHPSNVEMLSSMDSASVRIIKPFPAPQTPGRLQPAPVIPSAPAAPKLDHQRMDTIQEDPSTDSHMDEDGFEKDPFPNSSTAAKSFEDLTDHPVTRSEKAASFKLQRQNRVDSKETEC

SMILES	pIC50 [1]	pIC50 (Interstitial collagenase)	pIC50 [2]	pIC50 [3]	Ratio IC50 (Homo sapiens)	pIC50 [4]	inhibition (INH) (Cytochrome P450 3A4)	inhibition (INH) (Cytochrome P450 2C19)	inhibition (INH) (Cytochrome P450 2C9)	inhibition (INH) (Cytochrome P450 2D6)	inhibition (INH) (Cytochrome P450 1A2)	inhibition (INH) (Cytochrome P450 2A6)	Vd [5]	clearance [6]	half-life [7]	Cmax [8]	AUC [9]	bioavailability [10]
C[C@@H]1CN(S(=O)(=O)N[C@@]2(C(=O)O)[C@H](C)[C@@H]2c2ccccc2)CCN1c1ccc(Cl)cc1	< 5.00	< 5.00	5.68	7.43	10													
C[C@@H]1[C@H](c2ccccc2)[C@]1(NS(=O)(=O)N1CCN(c2ccc(Cl)cc2)[C@@H](C)C1)C(=O)O	< 5.00	< 5.00	5.60	7.33	10													
O=C(NO)c1nc2ccccc2c2c1CN(c1ccc(OCc3ccccc3)cc1)C2=O				6.02		6.68												
CC(C)(NC(=O)[C@H](CCC(=O)O)NC(=O)c1ccc(-c2ccccc2)cc1)c1ccccc1				5.96		6.68												

Now those with a higher pIC50 [3], led by results:

pIC50 [1]	pIC50 (Interstitial collagenase)	pIC50 [2]	pIC50 [3]	Ratio IC50 (Homo sapiens)	pIC50 [4]	inhibition (INH) (Cytochrome P450 3A4)	inhibition (INH) (Cytochrome P450 2C19)	inhibition (INH) (Cytochrome P450 2C9)	inhibition (INH) (Cytochrome P450 2D6)	inhibition (INH) (Cytochrome P450 1A2)	inhibition (INH) (Cytochrome P450 2A6)	Vd [5]	clearance [6]	half-life [7]	Cmax [8]	AUC [9]	bioavailability [10]	SMILES
			8.85		8.96													CC1(C)C[C@@H](O)CN(S(=O)(=O)c2ccc(OCc3ccc(Cl)cc3Cl)cc2)[C@H]1C(=O)NO
< 5.00	< 5.00	5.27	7.57	200														C[C@@H]1CN(S(=O)(=O)N[C@@]2(C(=O)O)[C@H](C)[C@@H]2c2ccccc2)CCN1c1cc(C(F)F)on1
< 5.00	< 5.00	< 5.00	7.77			Not Active	Not Active	Not Active	Not Active	Not Active	Not Active	1.9 L/kg	11.7 mL/min/kg	1.9 h	4.9 µM	17.8 µM·h	64%	C[C@@H]1CN(S(=O)(=O)N[C@@]2(C(=O)O)[C@H](C)[C@]2(C)c2ccccc2)CCN1c1cc(C(F)F)on1
6.37	< 5.00	< 5.00	7.92		8.52													O=C(NO)[C@@H](NCC1CC1)[C@@H](Cc1cccc(O)c1)C(=O)N[C@H]1c2ccccc2C[C@H]1O
< 5.00	< 5.00	< 5.00	7.54			Not Active	Not Active	Not Active	Not Active	Not Active	Not Active	2.6 L/kg	4.83 mL/min/kg	4.5 h	15.9 µM	88.4 µM·h	119%	C[C@@H]1CN(S(=O)(=O)N[C@@]2(C(=O)O)[C@H](C)[C@]2(C)c2ccccc2)CCN1c1ccc(C#N)s1

From ChEMBL document CHEMBL1765003, “Discovery of (1S,2R,3R)-2,3-dimethyl-2-phenyl-1-sulfamidocyclopropanecarboxylates: novel and highly selective aggrecanase inhibitors” (J Med Chem, 2011)
